This is an account of results in ChEMBL document CHEMBL1130025, “Dihydro(alkylthio)(naphthylmethyl)oxopyrimidines: novel non-nucleoside reverse transcriptase inhibitors of the S-DABO series” (J Med Chem, 1997).

A word on the EC50: it is the concentration needed to bring the measured effect to its halfway point. The low end stands for higher potency in that assay, the high end for lower potency in that assay. For orientation: CC50 means the concentration at which the toxic effect on the cells reaches its halfway point. Usually IC50 stands for the midpoint of a concentration-inhibition curve.

For one experiment, the system named is H9. Briefly: Ability to inhibit HIV-1 multiplication in chronically infected H9/IIIB cells. In kind it is functional, cell-based. Conditions: Homo sapiens. A digest of the protocol: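 Value taken as compound dose lowering infectious HIV-1 titer by 1 log in chronically infected H9/IIIB cells. Titer was read in C8166 cells by limiting dilution (1:2, 4 replica wells per dilution), with light-microscope scoring of cytopathicity after 4 days, expressed as CCID50/mL. Data are means of three separate experiments.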

For experiment [1], the system named is Human immunodeficiency virus type 1. Briefly: Selectivity index is the ratio of CC50 to EC50. Conditions: Human immunodeficiency virus 1.
In experiment [2] the test system is MT4. In words: Inhibitory activity against resistant HIV-1 strain Nevr was determined. In kind it is functional, cell-based. The following applies: Homo sapiens.
In a further experiment the test system is C8166. In words: Ability to inhibit HIV-2 multiplication in acutely infected C8166 cells. In kind it is functional, cell-based. Conditions: Homo sapiens. In a few lines:
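C8166 cells (1×10^4 per well) in RPMI 1640 with 10% FCS were infected with 1000 CCID50 of HIV-2 ROD, alongside serial compound dilutions from DMSO stock. After 5 days at 37 °C, viable cells were counted by MTT. EC50 is the dose giving 50% protection from virus-induced cytopathicity. Data are means of three experiments.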

For experiment [3], the system named is MT4. In words: Dose required to achieve 50% protection of MT-4 cells from the HIV-1 induced cytopathogenicity in HIV-1 infected MT-4 cells. Conditions: Homo sapiens. Background: Cytopathic effects are the visible damage that an infection or toxin causes in cultured cells.
The test system of experiment [4] is MT4. Briefly: (§1) Inhibitory activity against resistant HIV-1 strain NevR was determined. The following applies: Homo sapiens. In kind it is functional, cell-based.
Experiment [5] deals with MT4. Briefly: Dose required to reduce the viability of mock-infected cells by 50%. In kind it is functional. Conditions: Homo sapiens. A digest of the protocol: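 Mock-infected MT-4 cells (1×10^4 per well) were exposed to compound dilutions in parallel with the antiviral assay. After 4 days at 37 °C, viability was measured by MTT. CC50 is the dose reducing viable cell number by 50%.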

The test system of experiment [6] is MT4. Briefly: (§2) Inhibitory activity against resistant HIV-1 strain MC639r was determined. In kind it is functional, Homo sapiens.
Experiment [7] concerns MT4. The description is as §1. In kind it is functional, Homo sapiens.
Experiment [8] has as its system MT4. The description is as §2. The following applies: Homo sapiens. In kind it is functional, cell-based.
In experiment [9] the target is Human immunodeficiency virus type 1 reverse transcriptase (Human immunodeficiency virus 1, UniProt Q72547). Briefly: Compound concentration required to inhibit the HIV-1 recombinant Reverse transcriptase (rRT) activity by 50%.
In experiment [10] the test system is MT4. Briefly: Inhibitor activity against resistant HIV-1 strain MC639r was determined. In kind it is functional, cell-based. Conditions: Homo sapiens.

Structures are written as SMILES. Bounds are passed on as bounds.

For the compound `Oc1cc(Cc2cccc3ccccc23)nc(SC2CCCC2)n1`, the concentration for a half-maximal effect (EC50) was > 100 µM with H9; > 100 µM in the experiment on MT4 [2]; > 100 µM with C8166; 2000 nM in the experiment with MT4 [3]; > 100 µM with MT4 [4]. Further, the Ratio in experiment [1] was > 150. In the experiment with MT4 [5], the CC50 was > 300 µM.

Take `Cc1cn([C@H]2C[C@H](N=[N+]=[N-])[C@@H](CO)O2)c(=O)[nH]c1=O` [ZIDOVUDINE]: the concentration for a half-maximal effect (EC50) in the experiment with H9 is > 20 µM; with C8166, 0.015 µM. In addition, the EIC50 stood at 0.003 µM in the experiment on MT4 [6] and 0.013 µM with MT4 [7]. Also, the CC50 in the experiment on MT4 [5] was > 80 µM.

As for `CCC(C)Sc1nc(O)cc(Cc2ccc3ccccc3c2)n1` (stereo unspecified), the EC50 was > 100 µM with H9; 4.1 µM in the experiment with MT4 [8]; > 100 µM in the experiment with C8166; 2800 nM in the experiment on MT4 [3]; > 100 µM in the experiment with MT4 [4]. In addition, in experiment [1], the Ratio was 14. Also, the IC50 in experiment [9] was determined as 7.4 µM. In addition, the midpoint of cytotoxicity with MT4 [5], the CC50, lay at 40 µM.

Turning to `CCC(C)Sc1nc(O)c(C)c(Cc2cccc3ccccc23)n1` (stereo unspecified), the concentration for a half-maximal effect (EC50) with H9 was > 100 µM; with MT4 [8], 6 µM; in the experiment on C8166, > 100 µM; in the experiment with MT4 [3] it was 1000 nM; in the experiment with MT4 [4], > 100 µM. The Ratio in [1] is > 300. The CC50 with MT4 [5] was > 300 µM.

With `CCC(C)Sc1nc(O)c(C)c(Cc2ccc3ccccc3c2)n1` (stereo unspecified), the EC50 in the experiment with H9 is > 100 µM; in the experiment with MT4 [8] it was 17.8 µM; in the experiment on C8166, > 100 µM; with MT4 [3] it was 1700 nM; in the experiment on MT4 [4], > 100 µM. In addition, the Ratio in experiment [1] is 47. This compound also returned a 50% cytotoxic concentration (CC50) with MT4 [5] of 80 µM.

With `Oc1cc(Cc2ccc3ccccc3c2)nc(SC2CCCCC2)n1`, the EC50 was > 100 µM with H9; 20 µM in the experiment on MT4 [8]; > 100 µM in the experiment with C8166; 1700 nM with MT4 [3]; > 100 µM in the experiment with MT4 [4]. Further, the Ratio in [1] was > 128. Further, the IC50 in experiment [9] came out at 33.1 µM. For the same compound, the CC50 in the experiment on MT4 [5] was > 300 µM.

Take `CCC(C)Sc1nc(O)cc(Cc2cccc3ccccc23)n1` (stereo unspecified): the EC50 in the experiment with H9 is > 100 µM; with MT4 [8], 2.1 µM; in the experiment with C8166, > 100 µM; with MT4 [3] it was 330 nM; with MT4 [4], > 100 µM. Further, the Ratio in [1] was > 909. Besides, in experiment [9], the IC50 is 8.1 µM. Also, the CC50 in the experiment with MT4 [5] is > 300 µM.

As for `Cc1c(O)nc(SC2CCCC2)nc1Cc1cccc2ccccc12`, the EC50 in the experiment on H9 was > 100 µM; in the experiment with MT4 [8], 16.2 µM; in the experiment on C8166, > 100 µM; with MT4 [3], 6000 nM; in the experiment with MT4 [4] it was > 100 µM. Moreover, the Ratio in experiment [1] is > 50. Besides, the CC50 with MT4 [5] is > 300 µM.

As for `Cc1cccc(Cc2nc(SC3CCCCC3)nc(O)c2C)c1`, the EC50 with H9, in the experiment with MT4 [8], with C8166 and in the experiment on MT4 [4] was > 100 µM throughout. The Ratio in experiment [1] is > 500. Further, the IC50 in experiment [9] came to 0.9 µM. The CC50 in the experiment with MT4 [5] is > 300 µM.

In the case of `CCC(C)Sc1nc(O)c(C)c(COc2ccccc2)n1` (stereo unspecified), the EC50 was > 100 µM in the experiment on H9; > 100 µM in the experiment on MT4 [10]; > 100 µM in the experiment with C8166; 8900 nM in the experiment with MT4 [3]; > 100 µM in the experiment with MT4 [4]. Also, the Ratio in experiment [1] turned out to be 7. In the experiment on MT4 [5], this compound yielded a CC50 of 60 µM.
